Compound activity (PubChem BioAssay)
STAT3 inh: inhibitors of IL-6 induced STAT3 signaling; U3A cells, IL-6 STAT3-luciferase reporter, luminescence; host cell line lacks STAT1; actives 0.89% (n = 190,000); AID 862; inhibition, % at 5.5 µM;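 active means inhibition above the mean inhibition across all screened compounds plus 3 SD, cut at about 44% in these data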;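 further: 0% = DMSO only wells and 100% = 100 µM nifuroxazide control wells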
STAT1 inh: reduces IFN-gamma driven STAT1 reporter signal | NIH 3T3 STAT1-luciferase reporter, luminescence | actives 0.35% (n = 200,000) | inhibition, % at 5.5 µM | AID 920;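 active means inhibition above a set limit, the mean inhibition across all tested compounds plus 3 SD, cut at about 34% in these data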;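 further: 0% = IFN-gamma with DMSO and 100% = IFN-gamma with 300 µM nifuroxazide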
Lipid droplet: hepatic lipid droplet formation modulation. AML12 mouse hepatocytes, oleate lipid droplets, BODIPY imaging. inhibition, % at 6.5 µM. actives 0.4% (n = 240,000);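 active means lipid droplet intensity inhibited by at least 50%, with more than 500 cells counted; inconclusive means wells with under 300 cells, treated as cytotoxic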
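Assay system: AML12 hepatocytes (mouse) / Also added: 100 µM oleic acid challenge / Times: overnight treatment with compound plus oleate / Detection: high-content imaging of BODIPY-stained droplets and DAPI nuclei / Evaluation: % inhibition of lipid droplet signal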
H9c2 TAG inh: inhibitors of triacylglycerol accumulation | AID 651582 | actives 0.66% (n = 230,000) | H9c2 cells, Nile Red lipid (TAG) fluorescence; cells loaded with 200 µM oleic acid | inhibition, % at 12.5 µM;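 active means pattern-corrected inhibition of lipid staining of at least 50% with the nuclear-stain viability signal not falling by more than 50%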;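 further: 0% = DMSO wells and 100% = triacsin C control wells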
Platelet DG rel: platelet dense granule release activity; human platelet-rich plasma, SFLLRN dense granule ATP release, luminescence; inhibition, %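 (compounds screened at 7.5 µM in platelet-rich plasma)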; actives 0.22% (n = 300,000); AID 1663;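 active means mean replicate score, as percent of positive control, at or above 50; inconclusive means mean below 50 but at least one replicate at or above 50; inactive means mean and every replicate below 50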
PPC-1+TRAIL kill: PPC-1 cancer cell killing with TRAIL present. PPC-1 cells + TRAIL, ATPLite viability luminescence. cell killing (% activity), % at 4 µM or 5 µM. AID 1443. actives 0.41% (n = 220,000);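 active means cell killing above 50% in the first pass at 4 µM, then a duplicate retest at 5 µM averaging 50% or more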;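 further: plate controls were cells with TRAIL plus DMSO for no effect and medium-only wells lacking cells for full effect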
PPC-1 tox: PPC-1 cell cytotoxicity; cytotoxicity, % at 5 µM; shares compounds with PPC-1+TRAIL kill; AID 1447; PPC-1 viability, ATPlite luminescence, overnight; actives 50% (n = 1,200);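 active means reconfirmed compounds whose average cytotoxicity reaches 50% or more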;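 further: 0% = DMSO-treated cells and 100% = wells holding medium but no cells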
* = called active by the depositor; ? = inconclusive; · = not tested or not shown. A selection: hits, their analogues and other compounds. The true share with any hit is near 1.5%.

SMILES	STAT3 inh	STAT1 inh	Lipid droplet	H9c2 TAG inh	Platelet DG rel	PPC-1+TRAIL kill	PPC-1 tox
O=C(N/N=C/c1cccc([N+](=O)[O-])c1)c1ccc2c(c1)OCCO2	21	-17	·	-14	27	68*	68*
COc1cc(O)c(C=Nc2ccccc2NS(=O)(=O)c2ccc(C)cc2)c(OC)c1	·	·	·	-6	·	·	·
O=C(/C=C/c1cccs1)c1ccc(N2CCOCC2)cc1	21	-21	-6	-6	32	64*	65*
Cc1cn([C@H]2C[C@H](O)[C@@H](CNCc3ccccc3OCCCN3CCOCC3)O2)c(=O)[nH]c1=O	·	·	·	4	·	·	·
Cc1cc(=O)[nH]c(N=N/C(=N/Nc2ccc(O)cc2)c2ccccc2)n1	7	-14	-7	-2	?	12	2
O=c1[nH]c2ccccc2nc1C(Cl)c1ccccc1 (stereo unspecified)	10	2	12	·	1	1	4
CCOc1cc(C(=O)OCC(=O)Nc2cc(C)on2)ccc1OCC(C)C	0	0	16	1	0	22	·
C=CCN1C(=O)c2ccccc2Sc2ccc(C(=O)NC(C)C)cc21	·	·	0	·	2	·	·
Cc1nnc(NC(=O)CSc2nc3ccccc3o2)s1	-3	-1	-6	·	-1	-5	·
CCc1nc2ccc(C(=O)NCCCn3ccnc3)cn2c1N(C)Cc1ccc(Cl)cc1	·	·	·	9	·	·	·
Cc1ccc(C(=O)O/N=C(\N)c2ccccc2)c(Cl)c1	·	·	-20	2	68*	81*	80*
Cc1nn(-c2nc3ccccc3[nH]2)c(=O)c2ccccc12	112*	97*	29	3	81*	97*	97*
Cc1ccc(NC(=O)Cc2cn3ccsc3n2)nc1	4	2	0	-15	-3	-4	-2
O=C(Nc1ccon1)c1ccc2c(c1)OCO2	0	-13	3	·	-5	-9	·
O=C(NCc1cccs1)C1CCC(CNS(=O)(=O)c2ccccc2)CC1 (stereo unspecified)	8	8	-8	5	-1	8	·
CN(Cc1ccccc1)C(=O)C1(C)CCN1C(=O)Cc1ccc(Cl)cc1Cl (stereo unspecified)	·	·	·	0	·	·	·
Cc1ncccc1C(=O)N1CCCC(c2cc(C(=O)Nc3ccc(C(C)(C)C)cc3)no2)C1 (stereo unspecified)	·	·	·	7	·	·	·
Cc1cc(N2CCC(C)CC2)nc(-c2ccccc2O)n1	·	·	2	-10	-7	-3	·
Cc1ccc(-n2[nH]c(=O)c(-c3ccccn3)c2C)cc1	88*	76*	-2	1	6	46	51*
C/C(=N\NC(=O)c1ccccc1NC(=O)c1ccc(Cl)cc1)c1ccncc1	106*	96*	0	·	96*	97*	97*
Cc1cc(N2CCN(C(c3ccccc3)c3ccccc3)CC2)n2ncnc2n1	4	-7	-4	-14	-2	20	·
O=C(Nc1ccc(Br)cc1)c1cccc(-n2cnnn2)c1	·	·	-12	·	-2	·	·
CC1(C)OC2COC(c3[nH]nc4c(=O)[nH]c(=O)[nH]c34)C2O1 (stereo unspecified)	·	·	·	2	·	·	·
O=c1cc(-c2ccccc2)[nH]c2nc3ccccc3n12	36	6	2	-5	7	70*	65*
COc1ccc([C@H]2N[C@]3(CCCN(Cc4ccc(C(F)(F)F)cc4)C3=O)[C@H]3C(=O)N(C)C(=O)[C@@H]23)cc1	·	·	·	-5	·	·	·
SMILES	STAT3 inh	STAT1 inh	Lipid droplet	H9c2 TAG inh	Platelet DG rel	PPC-1+TRAIL kill	PPC-1 tox
Cc1ccc(C#N)c(SCC(=O)Nc2nccs2)n1	13	-16	-12	9	-2	54*	59*
Cc1ccc(NC(=O)c2csc(-c3ccccc3)c2C)cc1	104*	63*	·	·	·	80*	82*
Cc1sc(NC(=O)C2CC(=O)N(Cc3ccco3)C2)nc1-c1ccccc1 (stereo unspecified)	·	·	·	10	·	·	·
Cc1ccc(C(O)c2ncc(-c3ccc(F)cc3)[nH]2)cc1F (stereo unspecified)	·	·	·	-37	·	·	·
CCc1ccc(-c2ccc(SCC(=O)Nc3nnc(C)s3)nn2)cc1	23	-22	0	6	-3	74*	71*
Cc1cc(C(=O)Cn2nnc3ccccc3c2=O)c(C)n1-c1ccccc1F	22	-32	2	5	-2	69*	70*
O=C(/C=C\Nc1ccccn1)c1ccccc1	85*	45*	·	7	24	55*	54*
CCN1C(=O)[C@H]2[C@@H](c3ccc(C(F)(F)F)cc3)N[C@]3(CCCN(CC4CCCCC4)C3=O)[C@H]2C1=O	·	·	·	17	·	·	·
Cc1c(-c2ccc(OCCN3CCOCC3)cc2)c(=O)oc2ccc3ccccc3c12	·	·	·	-16	·	·	·
O=C(Nc1nccs1)c1ccc(-c2ccc(Cl)cc2)o1	16	-41	2	0	38	60*	61*
CCN(CC)CCNC(=O)CN1C(=O)CSc2ccc(S(=O)(=O)N3CCOCC3)cc21	·	·	·	2	·	·	·
Nc1ccc2nc(-c3ccccc3)c(-c3ccccc3)nc2c1	·	·	-14	·	-5	·	·
C=C(C)Cn1c(-c2ccccc2)nc2ccccc21	14	10	-9	-6	-1	-14	·
O=C1C(c2cc(=O)c3ccccc3[nH]2)=C(O)c2ccccc21	8	-102	4	·	10	56*	53*
Cc1ccc(C(=O)Nc2ncc3c(Cl)cccc3n2)cc1	63*	-15	·	-3	19	74*	67*
COc1ccc(-c2nc3ncccn3c2Nc2ccc3c(c2)OCCO3)cc1	-5	-7	-11	-6	5	15	10
O=C(NCc1ccccc1)c1cc(C2COCCN2C(=O)c2ccc3c(c2)CCO3)on1 (stereo unspecified)	·	·	·	-6	·	·	·
NC(=O)c1ccccc1N/C=C/C(=O)c1ccc(F)cc1	39	-59	·	-5	39	63*	58*
Cc1cc(Cl)n2nc(C)c(-c3ccc(Cl)cc3)c2n1	2	-3	15	13	·	54*	34
Cc1nc2c(OCc3ccc(C(F)(F)F)cc3)cccn2c1N(C)CC1CC1	·	·	·	-7	·	·	·
CCCCCN=Cc1c(C)[nH]n(-c2nc3ccccc3s2)c1=O	33	-31	·	·	1	91*	91*
COc1cccc(NC(=O)N2CCCC2C(=O)Nc2ccc3c(c2)OCO3)c1 (stereo unspecified)	14	1	22	14	0	16	·
CCn1nnc(NC(=O)c2ccc(C(C)(C)C)cc2)n1	25	-17	·	16	-2	57*	42
CC(C)C[C@@H](CN)NC(=O)c1nc[nH]c1C(=O)N[C@@H](C)C(=O)CNC[C@H](C)NC(=O)c1nc[nH]c1C(=O)N[C@@H](C)C(=O)O	·	·	·	0	·	·	·
COc1ccc(-c2cc(=Nc3ccc(C(=O)O)cc3)c3cc(C)ccc3o2)cc1	18	-20	-20	12	4	12	17
